# In the library only some 2.3% were active in any assay of this set; here they are far more common.
# TRPC6 inhibitor: mouse TRPC6 channel inhibitors, primary screen, cell-based, HEK293, membrane potential dye; AID 2553, 2010; 310,000 tested, 1.1% active; ACh-evoked depolarization; stronger effect = lower value; Short transient receptor potential channel 6 (Mus musculus), Q61143; B-score at 10 µM;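 active means B-score under library mean minus 3 SD, initial fluorescence not abnormally high, positive integrated signal ratio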;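 further: B-score derived from integrated fluorescence ratio over the kinetic read; more negative B-score means stronger inhibition of depolarization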
# TRPC4 agonist: activators of mouse TRPC4 channel, primary screen, Fluo4 calcium, HEK293 TRPC4beta/mu-opioid cells; Short transient receptor potential channel 4 (Mus musculus), Q9QUQ5; Fluo4 calcium fluorescence; stronger effect = higher value; B-score at 10 µM; 310,000 tested, 0.49% active;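 active means B-score above 5 SD of library B-scores, and initial fluorescence ratio not above library mean plus 5 SD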;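 further: positive B-score marks a calcium rise read as TRPC4 activation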
# Target sequence (Q9QUQ5 whole entry, looked up): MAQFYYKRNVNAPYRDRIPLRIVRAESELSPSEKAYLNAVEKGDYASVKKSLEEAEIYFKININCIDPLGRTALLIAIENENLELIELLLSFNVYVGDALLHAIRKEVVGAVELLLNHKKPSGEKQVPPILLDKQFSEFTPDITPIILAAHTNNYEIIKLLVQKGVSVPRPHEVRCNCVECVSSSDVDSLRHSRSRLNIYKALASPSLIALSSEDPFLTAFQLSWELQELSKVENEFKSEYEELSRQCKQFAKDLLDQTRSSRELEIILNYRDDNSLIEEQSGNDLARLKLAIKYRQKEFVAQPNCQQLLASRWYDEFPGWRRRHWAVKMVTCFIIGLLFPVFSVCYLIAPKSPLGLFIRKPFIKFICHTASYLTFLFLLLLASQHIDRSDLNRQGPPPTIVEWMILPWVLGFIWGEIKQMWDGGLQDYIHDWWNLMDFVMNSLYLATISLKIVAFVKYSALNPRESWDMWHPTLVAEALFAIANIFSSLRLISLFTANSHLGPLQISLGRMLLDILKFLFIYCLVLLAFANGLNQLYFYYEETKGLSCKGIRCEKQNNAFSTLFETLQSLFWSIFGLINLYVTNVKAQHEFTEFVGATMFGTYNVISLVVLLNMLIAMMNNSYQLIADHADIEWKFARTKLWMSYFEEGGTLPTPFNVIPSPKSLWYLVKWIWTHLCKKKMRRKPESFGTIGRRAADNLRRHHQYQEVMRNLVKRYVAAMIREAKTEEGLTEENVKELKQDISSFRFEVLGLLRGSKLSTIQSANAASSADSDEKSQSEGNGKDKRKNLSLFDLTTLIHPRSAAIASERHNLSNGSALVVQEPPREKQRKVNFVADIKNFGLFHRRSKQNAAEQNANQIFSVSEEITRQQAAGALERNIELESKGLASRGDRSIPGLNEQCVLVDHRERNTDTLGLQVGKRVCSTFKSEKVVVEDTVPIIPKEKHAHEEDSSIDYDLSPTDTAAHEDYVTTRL
#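 Assay system: HEK293 stable line with TRPC4beta plus mu-opioid receptor; schedule: 45 min room-temperature Fluo4 loading, 110 s read; technique: kinetic Fluo4 calcium fluorescence; evaluation: integrated baseline-normalised fluorescence ratio, converted to per-well B score; controls: buffer (low) and maximal DAMGO (high)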
# TRPC6 act: mouse TRPC6 channel activators, primary screen, cell-based, HEK293, membrane potential dye; Short transient receptor potential channel 6 (Mus musculus), Q61143; HEK293-TRPC6 membrane potential dye fluorescence; stronger effect = higher value; B-score at 10 µM; 310,000 tested, 0.13% active; AID 2550, 2010;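 active means B-score of the integrated fluorescence ratio above library mean plus 3 SD, and starting fluorescence ratio within library mean plus 5 SD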;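 further: higher score means more depolarization so channel activation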
# TRPC4 PAM: positive allosteric modulators of TRPC4, primary screen, cell-based, mouse TRPC4beta, HEK293 mu-opioid, Fluo-4 calcium | AID 2227, 2009 | B-score at 10 µM | Short transient receptor potential channel 4 (Mus musculus), Q9QUQ5 | DAMGO EC20, Fluo-4 Ca2+ flux; stronger effect = higher value | 310,000 tested, 0.42% active;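 active means B-score of calcium response area above 5 SD of library B-scores, with initial fluorescence ratio within 5 SD of library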;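 further: B-score of integrated fluorescence ratio over time as area under calcium response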
# TRPC4 block: inhibitors of mouse TRPC4 channel, primary screen, Fluo4 calcium, HEK293 TRPC4beta/mu-opioid cells; Short transient receptor potential channel 4 (Mus musculus), Q9QUQ5; DAMGO-evoked Fluo4 calcium flux; stronger effect = lower value; B-score at 10 µM; 300,000 tested, 0.39% active; AID 2247, 2010;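 active means B-score over 3 SD under the library average, no early fluorescence shift, positive overall ratio signal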
#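 Assay system: Stable TRPC4beta/mu-opioid receptor HEK293 cells | Reagent: DAMGO in two steps, submaximal then maximal | Compound dosing: Single concentration per test compound | Signal: Fluo4 Ca2+ flux fluorescence | Evaluation: Per-well B score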
# TRPC4 sel inh 2: mouse TRPC4 off-target activity of TRPC6 inhibitors, second screen. 920 tested, 42% active. shares compounds with TRPC6 inhibitor. HEK293 TRPC4/MOR, membrane potential dye fluorescence; channel activated by saturating DAMGO dose. inhibition, % at 10 µM. AID 2776;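 active means compounds whose fluorescence signal differed from control wells by over 3 SD, either direction, in both duplicate plates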
# TRPC4 spec: mouse TRPC4 modulation by TRPC6 hits, confirmation, selectivity assay for TRPC6 inhibitor project, cell-based, HEK293 TRPC4/mu-opioid, membrane potential dye | 920 tested, 61% active | membrane potential fluorescence | shares compounds with TRPC6 inhibitor | activity change, negative = inhibition, % at 10 µM;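 active means rise or fall in signal beyond 3 SD of buffer-only wells in both replicate plates, either sign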;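 further: integrated kinetic ratio of fluorescence range over baseline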
# HEK293 MPD ctr 2-1: nonspecific membrane potential effects, parental HEK293, confirmation, counter-screen for TRPC6 inhibitor project, cell-based, second counter screen; 920 tested, 31% active; parental HEK293 membrane potential dye fluorescence; maximal acetylcholine challenge after compound addition; shares compounds with TRPC6 inhibitor; AID 2779, 2010; signal change vs control, % at 10 µM;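 active means membrane potential signal moving either way by over 3 SD of the maximum-effect control, in both duplicate plates, meaning non-specific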
# HEK293 MPD ctr-1: membrane potential modulation in parental HEK293, confirmation, counter-screen for TRPC6 inhibitor project, cell-based; shares compounds with TRPC6 inhibitor; parental HEK293 membrane potential dye fluorescence; membrane potential signal change, % at 10 µM; 920 tested, 60% active;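 active means membrane potential signal shifting up or down by more than 3 SD of buffer-only wells, on both duplicate plates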
# HEK293 MPD ctr-2: parental HEK293 membrane potential modulation, confirmation, counter-screen for TRPC6 modulator project, cell-based | 2,400 tested, 51% active | shares compounds with TRPC6 inhibitor | membrane potential dye fluorescence | membrane potential signal change, % at 10 µM;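 active means membrane potential signal moves up or down beyond 5 SD from buffer-only wells, on both duplicate plates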
# HEK293 MPD ctr 2-2: second check of TRPC6 modulator effects in parental HEK293 cells; shares compounds with TRPC6 inhibitor; membrane potential dye fluorescence; after compound, maximal acetylcholine stimulation; inhibition, % at 10 µM; 2,400 tested, 14% active;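 active means membrane potential signal drops by more than 5 SD from the mean control signal, in both duplicate plates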;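 further: plate controls were acetylcholine ECmax control wells for no effect and buffer only wells for full effect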
# TRPC4/MOR mod: TRPC4 modulation by TRPC6 hit compounds, confirmation, selectivity assay for TRPC6 modulator project, cell-based, HEK293 TRPC4/mu-opioid, membrane potential dye, mouse; membrane potential fluorescence; percent change from control (negative = decrease, positive = increase), % at 10 µM; shares compounds with TRPC6 inhibitor; AID 488927, 2010; 2,400 tested, 69% active;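 active means membrane potential signal moved up or down beyond 5 SD of buffer control wells, in both duplicate plates, actives on both sides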;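 further: plate controls were assay buffer wells for no effect and DAMGO maximal-effect wells for full effect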
# TRPC4 ctr inh 2: mouse TRPC4 off-target activity of TRPC6 modulators, second screen | AID 488928 | 2,400 tested, 55% active | HEK293 TRPC4/mu-opioid, membrane potential dye fluorescence; stimulated with maximal-effect DAMGO | inhibition, % at 10 µM | shares compounds with TRPC6 inhibitor;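 active means drop in membrane potential signal beyond 5 SD of the control wells in both duplicate plates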;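 further: TRPC4 counter screen for TRPC6 hits run under conditions tuned for TRPC6 not TRPC4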
# TRPC6 block conf: mouse TRPC6 channel inhibitors, confirmation, HEK293 cells, membrane potential dye, duplicate; inhibition, % at 10 µM; ACh-evoked depolarization; shares compounds with TRPC6 inhibitor; 3,300 tested, 43% active;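 active means fluorescence ratio falls more than 5 SD below the full-stimulation control mean, in both duplicate runs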;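 further: integrated fluorescence ratio of peak minus minimum over baseline after agonist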
# TRPC6 act confirm: mouse TRPC6 channel activators, confirmation, HEK293 cells, membrane potential dye, duplicate. activation, % at 10 µM. shares compounds with TRPC6 inhibitor. HEK293-TRPC6 membrane potential dye fluorescence, FDSS. 2,800 tested, 11% active;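 active means ratio signal rise beyond 5 SD above unstimulated control wells' mean, seen in both duplicate runs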;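 further: plate controls were buffer EC0 wells for no effect and acetylcholine ECmax response for full effect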
# * = called active by the depositor; i = inactive; nt = not tested or not shown.
SMILES,TRPC6 inhibitor,TRPC4 agonist,TRPC6 act,TRPC4 PAM,TRPC4 block,HEK293 MPD ctr-2,HEK293 MPD ctr 2-2,TRPC4/MOR mod,TRPC4 ctr inh 2,TRPC6 block conf,TRPC6 act confirm,others
O=C(CNC(=O)N1CC(=O)Nc2ccccc21)Nc1nccs1,i,i,i,i,i,nt,nt,nt,nt,nt,nt,
CC(C)N(C(=O)Cn1cc(S(=O)(=O)CC(=O)NCc2ccc(F)cc2)c2ccccc21)C(C)C,i,i,i,i,i,nt,nt,nt,nt,nt,nt,
N#Cc1c(NCCN)nc(-c2ccco2)c2c1CCCC2,-8.6*,i,i,i,i,-258%*,89%*,-46%*,75%*,76%*,i,
O=[N+]([O-])c1ccc(CSC2=NCCS2)cc1,i,i,i,i,i,nt,nt,nt,nt,nt,nt,
c1ccc(-c2nc(NCCCn3ccnc3)c3ccccc3n2)cc1,-5.2*,i,i,i,i,-220%*,i,-50%*,72%*,61%*,i,
CN(C)CCCN(C(=O)c1ccc(C(=O)c2ccccc2)cc1)c1nc2c(F)cccc2s1,-6.2*,i,i,i,i,i,i,i,82%*,60%*,i,
Cc1cccc[n+]1CC(=O)Nc1ccc([N+](=O)[O-])cc1Cl,i,i,i,i,i,nt,nt,nt,nt,nt,nt,
Brc1ccccc1/C=N/Nc1ccc2ccccc2n1,-6.2*,i,i,i,i,i,i,i,56%*,i,i,
COc1ccccc1Cn1c(CCCO)nc2ccccc21,i,i,i,i,i,nt,nt,nt,nt,nt,nt,
O=C(C1=COCCO1)N1CCN(C(c2ccccc2)c2ccccc2)CC1,-7*,i,i,i,i,nt,nt,nt,nt,i,nt,TRPC4 sel inh 2=i;TRPC4 spec=1.6%*;HEK293 MPD ctr 2-1=i;HEK293 MPD ctr-1=1.7%*
COc1ccccc1NC(=O)Nc1ccc2c(c1)CCC2,-5*,i,i,i,i,i,i,i,i,i,i,
O=C(CSc1nc2ccccc2n1Cc1ccccc1Cl)N/N=C/c1ccccc1C(=O)O,i,i,i,i,i,nt,nt,nt,nt,nt,nt,
COCCCN(CC(=O)NCc1ccccc1)S(=O)(=O)c1ccc(C)cc1,-6.3*,i,i,i,i,i,i,i,i,i,i,
COc1ccccc1OCC(=O)OCC(=O)Nc1sccc1C(N)=O,-5.4*,i,i,i,i,i,i,i,i,i,i,
CN1CCCC(OC(=O)c2cc(F)c(F)c(F)c2F)C1 (stereo not drawn),i,i,i,i,i,nt,nt,nt,nt,nt,nt,
COc1cccc(NC(=O)C(NC2CCCC2)c2ccccc2)c1 (stereo not drawn),-9.6*,i,i,i,i,nt,nt,nt,nt,i,nt,TRPC4 sel inh 2=i;TRPC4 spec=12%*;HEK293 MPD ctr 2-1=245%*;HEK293 MPD ctr-1=9.7%*
Cc1ccc(-c2cccc(OC(=O)c3ccccc3F)c2)cc1,i,i,i,i,i,nt,nt,nt,nt,nt,nt,
CC(C)c1ccc2c(c1)C1(NN=C(c3ccccc3)S1)C(=O)N2 (stereo not drawn),-5.7*,i,i,11*,i,-150%*,i,-33%*,75%*,46%*,i,
O=C(CN(Cc1ccccc1F)C(=O)c1csnn1)NCc1ccc2c(c1)OCO2,i,i,i,i,i,nt,nt,nt,nt,nt,nt,
COc1ccc(N(CC(=O)NC2CC3CCC2C3)S(=O)(=O)c2ccc(C)c([N+](=O)[O-])c2)cc1 (stereo not drawn),i,i,i,i,i,nt,nt,nt,nt,nt,nt,
CCCNC(=O)Cn1c(=O)/c(=C\c2ccc(-c3cccc([N+](=O)[O-])c3)o2)s/c1=C\C(=O)C(C)(C)C,i,i,i,i,i,nt,nt,nt,nt,nt,nt,
CCN(CC)CCn1nc2c3c(cccc3c1=O)-c1ccccc1-2,-5.8*,i,i,i,i,-78%*,i,-18%*,55%*,40%*,i,
Cc1ccc(-n2nc3c(c2NC(=O)c2c(-c4ccccc4Cl)noc2C)CS(=O)(=O)C3)c(C)c1,-5.5*,i,i,i,i,100%*,i,24%*,i,i,nt,

# Bioassay records from PubChem.
